Published values pooled from the literature.
Lines come from different studies, so protocols differ. Values after ≈ are worked out from the molar mass of the structure shown.

SMILES	target or system	test	test system	conditions	quantity	value
CN(C)CCNC(=O)c1ccc(-c2nc3ccc4[nH]ncc4c3c3c2CCCC3)c(F)c1	BJ	cell growth or viability		72 h	GI50	9.72 µM
CCS(=O)(=O)Oc1ccc(C=NNC(=O)CSc2nc3ccc(Cl)cc3c(=O)n2-c2ccccc2)cc1	Bacillus cereus	microbial growth, well diffusion		20 µg/mL	inhibition zone	2 mm
CN(C)CCNC(=O)c1ccc(-c2nc3ccc4[nH]ncc4c3c3c2CCCC3)cc1	BJ	cell growth or viability		72 h	GI50	> 10 µM
O=C(O)c1ccc(NCc2cc(Br)ccc2O)cc1	NCI-H69	cell growth or viability, resazurin		72 h	IC50	> 100 µM
Cc1n[nH]c2ccc3nc(-c4ccc(C(=O)NCCN(C)C)cc4F)c4c(c3c12)CCCCC4	BJ	cell growth or viability		72 h	GI50	> 10 µM
CC(C)c1ccc(/C=C2\N=C(SCC(=O)O)N(c3ccccc3)C2=O)cc1	Bacillus cereus	microbial growth, broth dilution	ATCC14579		MIC	12 µg/mL (≈ 31.5 µM)
O=C(O)c1ccc(NCc2cccc(O)c2O)cc1	NCI-H69	cell growth or viability, resazurin		72 h	IC50	32.2 µM
O=C(O)c1cn(C2CC2)c2cc(N3CCNCC3)c(F)cc2c1=O	Salmonella enterica	microbial growth, well diffusion	TYPHIMURIUM	20 µg/mL	inhibition zone	4 mm
COc1cc(CNc2ccc(C(=O)O)cc2)cc(OC)c1O	NCI-H69	cell growth or viability, resazurin		72 h	IC50	> 100 µM
CCc1nc(C(N)=O)c(Nc2ccc(N3CCC(N4CCN(C)CC4)CC3)c(OC)c2)nc1NC1CCOCC1	BJ	cell growth or viability		72 h	GI50	> 10 µM
N=c1sc(C(=O)c2ccc(Nc3cnccn3)cc2)nn1-c1ccccc1	Salmonella enterica	microbial growth, broth dilution	ATCC13076 TYPHIMURIUM		MIC	100 µg/mL (≈ 267 µM)
COc1ccc(C=NNC(=O)CSc2nc3c(C)cccc3c(=O)n2-c2ccccc2)cc1OS(C)(=O)=O	Salmonella enterica	microbial growth, well diffusion	TYPHIMURIUM	20 µg/mL	inhibition zone	3 mm
COc1ccccc1CNc1ccc(C(=O)O)cc1	NCI-H69	cell growth or viability, resazurin		72 h	IC50	> 100 µM
O=C(N[C@H](CO)[C@H](O)c1ccc([N+](=O)[O-])cc1)C(Cl)Cl	Salmonella enterica	microbial growth, broth dilution	ATCC13076 TYPHIMURIUM		MIC	6.25 µg/mL (≈ 19.3 µM)
Nc1ccc(S(=O)(=O)Nc2ncccn2)cc1	Bacillus cereus	microbial growth, well diffusion		20 µg/mL	inhibition zone	3 mm
N=c1sc(C(=O)c2ccc(Nc3cnccn3)cc2)nn1-c1ccc([N+](=O)[O-])cc1	Salmonella enterica	microbial growth, broth dilution	ATCC13076 TYPHIMURIUM		MIC	6.25 µg/mL (≈ 14.9 µM)
CCCS(=O)(=O)Oc1ccc(C=NNC(=O)CSc2nc3ccc(Cl)cc3c(=O)n2-c2ccccc2)cc1OC	Bacillus cereus	microbial growth, well diffusion		20 µg/mL	inhibition zone	2 mm
Cc1n[nH]c2ccc3nc(-c4ccc(C(=O)NCCN(C)C)cc4)c4c(c3c12)CCCC4	BJ	cell growth or viability		72 h	GI50	7.16 µM
CC(=O)C1=NN(c2ccc([N+](=O)[O-])cc2)C(=C(C#N)C(=O)c2ccc(Nc3cnccn3)cc2)S1	Salmonella enterica	microbial growth, broth dilution	ATCC13076 TYPHIMURIUM		MIC	12.5 µg/mL (≈ 25.7 µM)
